Measured values published in ChEMBL document CHEMBL1124093, “Peptide derivatives of primaquine as potential antimalarial agents” (J Med Chem, 1988).

Assays:
Mus musculus [1] = assay: Antimalarial activity against Plasmodium berghei in rodent at 80 mg/Kg measured as mean survival time over control (Delta MST); assay type: functional
Mus musculus [2] = assay: Antimalarial activity against Plasmodium berghei in mice (Mus musculus) at 160 mg/kg measured as number of toxic deaths occurring on days 2-5 after infection; assay type: ADME, organism-based; design: dose 160 mg/kg; conditions: in vivo
Summary of the method: (§1)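 Mice infected with blood-induced P. berghei, five animals per group, run by the Osdene et al. method. Doses are expressed as mg primaquine diphosphate/kg. The read-out is the number of deaths attributed to toxicity occurring on days 2-5 after infection.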

Plasmodium cynomolgi [3] = assay: Antimalarial activity against Plasmodium cynomolgi in Rhesus monkeys (Macaca mulatta) at 1 mg/kg; cured 1 of 2
Plasmodium cynomolgi [4] = assay: Antimalarial activity against Plasmodium cynomolgi in Rhesus monkeys (Macaca mulatta) at 0.316 mg/kg; cured 0 of 2; assay type: functional
Mus musculus [5] = assay: Antimalarial activity against Plasmodium berghei in mice (Mus musculus) at 640 mg/kg measured as number of toxic deaths occurring on days 2-5 after infection; assay type: ADME, organism-based; design: dose 640 mg/kg; conditions: in vivo; summary of the method: as §1
Mus musculus [6] = assay: Antimalarial activity against Plasmodium berghei in mice (Mus musculus) at 320 mg/kg measured as number of toxic deaths occurring on days 2-5 after infection; assay type: ADME, organism-based; design: dose 320 mg/kg; conditions: in vivo; summary of the method: as §1

For COc1cc(NC(C)CCCN)c2ncccc2c1 (stereo unspecified) [PRIMAQUINE], which “Delta MST” value (Mus musculus [1]) is on record?
Its value is 9.

And the Toxic deaths (Mus musculus [2])?
The Toxic deaths was 2.

And the Cures (Plasmodium cynomolgi [3])?
Its Cures is 1.

And the Cures (Plasmodium cynomolgi [4])?
Its Cures is 0.

And the Toxic deaths (Mus musculus [5])?
The Toxic deaths was 5.

And the Toxic deaths (Mus musculus [6])?
Its Toxic deaths is 5.
